Reference: ChEMBL document CHEMBL3352086, “Structure-based design and development of functionalized Mercaptoguanine derivatives as inhibitors of the folate biosynthesis pathway enzyme 6-hydroxymethyl-7,8-dihydropterin pyrophosphokinase from Staphylococcus aureus” (J Med Chem, 2014)
Calls of active or inactive are those of the source. The calls are words filed in the database; no cut-off is given here.

What was measured:
[1] = molecular target: T1, 2-amino-4-hydroxy-6-hydroxymethyldihydropteridin e pyrophosphokinase (Staphylococcus aureus) (UniProt X5EH84); experiment: Binding affinity to Staphylococcus aureus HPPK in presence of ATP by NMR spectroscopy
T1 sequence (whole entry): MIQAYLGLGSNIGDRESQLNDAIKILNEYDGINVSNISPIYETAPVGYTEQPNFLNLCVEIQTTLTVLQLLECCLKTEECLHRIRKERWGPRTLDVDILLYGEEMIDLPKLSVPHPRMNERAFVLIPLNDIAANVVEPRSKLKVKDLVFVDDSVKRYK

[2] = molecular target: T2, 2-amino-4-hydroxy-6-hydroxymethyldihydropteridin e pyrophosphokinase (Staphylococcus aureus, UniProt X5EH84); experiment: Binding affinity to Staphylococcus aureus recombinant HPPK by surface plasmon resonance analysis in presence of ATP
T2 sequence (X5EH84 whole entry): T1 sequence (whole entry)
Summary of the method: (§1)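 Ni/NHS-EDC capture-coupled on an NTA chip (SaHPPK loaded at 225 μg mL⁻¹, ~5400 RU; EcDHPS at 80 μg mL⁻¹, ~7200 RU), with a USP7 control surface. Analytes were 3-fold serially diluted, with 30 s contact at 60 μL min⁻¹ and 60 s dissociation, in duplicate or more. Responses were double-referenced and equilibrium responses fit to a 1:1 steady-state model.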

[3] = molecular target: T2, 2-amino-4-hydroxy-6-hydroxymethyldihydropteridin e pyrophosphokinase; experiment: Binding affinity to Staphylococcus aureus recombinant HPPK by surface plasmon resonance analysis; summary of the method: as §1
[4] = molecular target: T3, Dihydropteroate synthase (Bacteria, UniProt P0AC13); experiment: Binding affinity to Escherichia coli DHPS by surface plasmon resonance analysis; summary of the method: as §1
T3 sequence (P0AC13 whole entry): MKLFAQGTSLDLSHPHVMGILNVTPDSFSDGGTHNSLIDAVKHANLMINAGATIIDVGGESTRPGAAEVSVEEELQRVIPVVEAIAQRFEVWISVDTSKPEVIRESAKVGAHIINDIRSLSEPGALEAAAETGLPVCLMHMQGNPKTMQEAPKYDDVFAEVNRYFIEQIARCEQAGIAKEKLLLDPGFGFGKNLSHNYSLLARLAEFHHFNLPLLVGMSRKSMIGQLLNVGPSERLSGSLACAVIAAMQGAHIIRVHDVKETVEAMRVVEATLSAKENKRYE

[5] = molecular target: T1, 2-amino-4-hydroxy-6-hydroxymethyldihydropteridin e pyrophosphokinase (Staphylococcus aureus); experiment: Binding affinity to Staphylococcus aureus HPPK in absence of ATP by NMR spectroscopy
[6] = molecular target: T1, 2-amino-4-hydroxy-6-hydroxymethyldihydropteridin e pyrophosphokinase (Staphylococcus aureus); experiment: Binding affinity to Staphylococcus aureus HPPK in presence of AMPCPP by NMR spectroscopy
Summary of the method: (§2)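 ¹⁵N-labelled SaHPPK was expressed in E. coli BL21(DE3) in minimal medium with ¹⁵N ammonium chloride. 2D ¹⁵N HSQC spectra used ~120 μM SaHPPK in 50 mM HEPES pH 8 with 10 mM Mg²⁺ and saturating AMPCPP. Ligand was titrated to saturation from a 50 mM DMSO-d₆ stock, and binding was tracked by backbone amide chemical shift perturbations.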

[7] = molecular target: T1, 2-amino-4-hydroxy-6-hydroxymethyldihydropteridin e pyrophosphokinase (Staphylococcus aureus); experiment: Binding affinity to Staphylococcus aureus HPPK in presence of AMPCPP by 2D 15N HSQC NMR spectroscopy; summary of the method: as §2
[8] = molecular target: T2, 2-amino-4-hydroxy-6-hydroxymethyldihydropteridin e pyrophosphokinase; experiment: Binding affinity to Staphylococcus aureus HPPK by isothermal calorimetry
[9] = molecular target: T2, 2-amino-4-hydroxy-6-hydroxymethyldihydropteridin e pyrophosphokinase; experiment: Inhibition of Staphylococcus aureus HPPK after 20 mins by luciferase reporter gene assay
Summary of the method: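 Kinase-Glo ATP-depletion assay: HPPK 0.4 ng μL⁻¹ with 0.3 μM pterin and 0.2 μM ATP in 100 mM Tris-HCl pH 8.5, 10 mM MgCl₂, 0.01% BSA, 0.01% Tween 20, 10 mM β-mercaptoethanol. Compound added from 50% DMSO solution; 20 min at room temperature, then stopped with Kinase-Glo reagent and luminescence read 10 min later. Triplicates; IC50 from sigmoidal dose–response fit.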

COc1ccc(C(=O)CSc2nc3nc(N)[nH]c(=O)c3[nH]2)cc1
Activity [1]: Active | Kd [2]: 1.09 µM | Kd [3]: 76.6 µM | Kd [4]: 3.9 µM | Activity [5]: inactive | Activity [6]: Active | Activity [7]: Active

COc1ccccc1C(=O)CSc1nc2nc(N)[nH]c(=O)c2[nH]1
Kd [2]: 2.8 µM | Kd [3]: 21.7 µM | Kd [4]: 1.6 µM

N#Cc1ccc(CSc2nc3nc(N)[nH]c(=O)c3[nH]2)cc1
Kd [2]: 0.66 µM | Kd [3]: 11.1 µM | Kd [4]: 12.3 µM

Nc1nc2nc(SCC(=O)c3ccccc3)[nH]c2c(=O)[nH]1
Kd [2]: 1.4 µM | Kd [3]: 10.3 µM | Kd [4]: 3.9 µM

Nc1nc2[nH]c(SCc3ccccc3C(F)(F)F)nc2c(=O)[nH]1
Kd [2]: 2.81 µM | Kd [3]: 7.26 µM | Kd [4]: 9.74 µM

Nc1nc2[nH]c(SCc3ccccc3)nc2c(=O)[nH]1
Kd [2]: 1.79 µM | Kd [3]: 13.5 µM | Kd [4]: 43.9 µM

Nc1nc2[nH]c(SCC(=O)c3ccc(-c4ccccc4)cc3)nc2c(=O)[nH]1
Kd [2]: 0.81 µM | Kd [3]: 21.5 µM | Kd [4]: 8.4 µM

CC(Sc1nc2nc(N)[nH]c(=O)c2[nH]1)C(=O)c1ccccc1 (stereo not drawn)
Kd [2]: 1.8 µM | Kd [3]: 7.5 µM | Kd [4]: 8.2 µM

Nc1nc2[nH]c(S)nc2c(=O)[nH]1
Kd [2]: 12.6 µM | Kd [3]: 10.8 µM | Kd [4]: 76.2 µM | Kd [8]: 11 µM | IC50 [9]: 41 µM

CC(=O)CSc1nc2c(=O)[nH]c(N)nc2[nH]1
Kd [2]: 1.85 µM | Kd [3]: 42.7 µM | Kd [4]: 7.8 µM

COc1ccc(CCSc2nc3c(=O)[nH]c(N)nc3[nH]2)cc1
Kd [2]: 7.8 µM | Kd [3]: 73.5 µM | Kd [4]: 14.2 µM

Nc1nc2[nH]c(SCc3ccccc3F)nc2c(=O)[nH]1
Kd [2]: 0.45 µM | Kd [3]: 4.3 µM | Kd [4]: 8.5 µM | IC50 [9]: 24.9 µM
